Reference: article PMC6459016 (Journal of computer-aided molecular design, 2019)
Like-named read-outs stand apart in the source and are kept apart here.

Experiments:
[1] = Stirring double-sink PAMPA permeability; assay type: in vitro ADME; details: in-house at NCATS
Procedure, shortened: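 Effective permeability was measured by passive diffusion in a stirring double-sink PAMPA. Sample preparation, analysis and data processing were fully automated.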

recombinant human GALK1 [2] = target: T1, recombinant human GALK1 (Homo sapiens, UniProt P51570); experiment: GALK1 inhibition assay; assay type: biochemical; details: for IC50: luminescence GALK1-ATP-depletion assay, ATP 35 μM, galactose 100 μM; for MR (maximal % inhibition): maximal % inhibition at 57 μM compound
T1 sequence (P51570 whole entry): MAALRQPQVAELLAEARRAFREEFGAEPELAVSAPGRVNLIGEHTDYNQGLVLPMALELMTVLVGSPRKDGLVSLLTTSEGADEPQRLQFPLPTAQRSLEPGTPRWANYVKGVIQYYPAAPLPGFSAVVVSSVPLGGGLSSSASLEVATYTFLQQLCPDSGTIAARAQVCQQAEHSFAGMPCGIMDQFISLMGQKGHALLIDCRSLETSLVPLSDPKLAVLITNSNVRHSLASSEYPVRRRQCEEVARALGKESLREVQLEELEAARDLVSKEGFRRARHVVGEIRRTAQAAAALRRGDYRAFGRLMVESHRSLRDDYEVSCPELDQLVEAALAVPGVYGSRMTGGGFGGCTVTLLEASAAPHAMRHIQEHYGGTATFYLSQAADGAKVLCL
Procedure, shortened: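 Recombinant human GALK1 was run in 1536-well format against test compound at 6 doses (3 nM – 57 μM). Reactions were started with ATP (35 μM) and galactose (100 μM), both near their K_M under these conditions. Remaining ATP was read by Kinase-Glo luminescence. Normalized concentration-response data were fitted to a four-parameter logistic to give IC50 and efficacy (maximal response).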

[3] = Kinetic aqueous solubility; assay type: physicochemical; details: kinetic aqueous solubility in PBS 7.4 buffer from a 10 mM DMSO stock
[4] = Rat liver microsome stability; assay type: in vitro ADME; details: 37 °C, NADPH
recombinant human GALK1 [5] = target: T1, recombinant human GALK1; details: cited from earlier work

## Cc1ccc(S(=O)(=O)Nc2cnccc2C(=O)Nc2nc(-c3ccccc3)cs2)cc1 [C2]
[1]
  Permeability: 7243 nm/s
Recombinant human GALK1 [2]
  IC50: 14 µM
  MR (maximal % inhibition): 83.5%
[3]
  Solubility: 9.4 Ug/ml
[4]
  Microsomal T1/2: 17.0 m

## Cc1ccc(S(=O)(=O)Nc2cc(C(F)(F)F)ccc2C(=O)Nc2nc(-c3ccccc3)cs2)cc1 [C3]
[1]
  Permeability: 822 nm/s
Recombinant human GALK1 [2]
  IC50: 15.9 µM
  MR (maximal % inhibition): 92.9%
[3]
  Solubility: < 1.0 Ug/ml
[4]
  Microsomal T1/2: 15.0 m

## Cc1ccc(S(=O)(=O)Nc2cc(Cl)c(Cl)cc2C(=O)Nc2nc(-c3ccccc3)cs2)cc1 [C4]
[1]
  Permeability: < 50 nm/s
Recombinant human GALK1 [2]
  IC50: 22.2 µM
  MR (maximal % inhibition): 89.3%
[3]
  Solubility: <1.0 Ug/ml
[4]
  Microsomal T1/2: 13.0 m

## COc1ccc(-c2csc(NC(=O)c3ccccc3NS(=O)(=O)c3ccc(C)cc3)n2)cc1 [C5]
[1]
  Permeability: 301 nm/s
Recombinant human GALK1 [2]
  IC50: 11.1 µM
  MR (maximal % inhibition): 75.9%
[3]
  Solubility: < 1.0 Ug/ml
[4]
  Microsomal T1/2: 6.3 m

## Cc1ccc(-c2csc(NC(=O)c3ccccc3NS(=O)(=O)c3ccc(C)cc3)n2)cc1 [C6]
[1]
  Permeability: 356 nm/s
Recombinant human GALK1 [2]
  IC50: 14 µM
  MR (maximal % inhibition): 81.0%
[3]
  Solubility: < 1.0 Ug/ml
[4]
  Microsomal T1/2: 2.6 m

## Cc1ccccc1S(=O)(=O)Nc1cnccc1C(=O)Nc1nc(-c2ccccc2)cs1 [C7]
[1]
  Permeability: 10647 nm/s
Recombinant human GALK1 [2]
  IC50: 11.1 µM
  MR (maximal % inhibition): 90.3%
[3]
  Solubility: 50.0 Ug/ml

## COc1ccc(S(=O)(=O)Nc2cnccc2C(=O)Nc2nc(-c3ccccc3)cs2)cc1 [C8]
[1]
  Permeability: 6745 nm/s
Recombinant human GALK1 [2]
  IC50: 15.7 µM
  MR (maximal % inhibition): 84.5%
[3]
  Solubility: 54.1 Ug/ml
[4]
  Microsomal T1/2: 1.6 m

## O=C(Nc1nc(-c2ccccc2)cs1)c1ccncc1NS(=O)(=O)c1ccc(-c2ccccc2)cc1 [C9]
[1]
  Permeability: < 10 nm/s
Recombinant human GALK1 [2]
  IC50: 17.7 µM
  MR (maximal % inhibition): 88.5%
[3]
  Solubility: < 1.0 Ug/ml
[4]
  Microsomal T1/2: 2.0 m

## O=C(Nc1nc(-c2ccccc2)cs1)c1ccncc1NS(=O)(=O)c1ccc(N2CCCC2=O)cc1 [C10]
[1]
  Permeability: 3135 nm/s
Recombinant human GALK1 [2]
  IC50: 44.5 µM
  MR (maximal % inhibition): 62.5%
[3]
  Solubility: 57.0 Ug/ml
[4]
  Microsomal T1/2: 1.6 m

## O=C1CCCC2=C1C(c1[nH]ncc1Cl)N=C(Nc1nc3ccccc3o1)N2 (stereo not shown) [NCGC00238624]
Recombinant human GALK1 [5]; GALK1
  IC50: 4.7 µM
Recombinant human GALK1 [5]; with respect to ATP and galactose substrate
  Mode of inhibition: competitive with respect to ATP and uncompetitive to galactose substrate
